The record followed here is ChEMBL document CHEMBL1158962, “Isolation and characterization of two antimicrobial agents from mace (Myristica fragrans)” (1991).

Common to all, as to assay type: functional
Test [1] deals with Candida albicans. As to the kind of experiment: Antimicrobial activity against Candida albicans 3110 after 24 hrs by agar dilution method. The method in brief: (§1)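 Agar dilution. Each test substance was first taken at 320 µg per 0.1 ml DMSO, mixed with 10 ml warm nutrient agar (45-50°) and left to set. C. albicans strains were streaked radially and incubated at 30°. MIC was the lowest drug concentration with no growth, read at 24 h and at 48 h. Nystatin was the positive control.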

Test [2] has as its system Candida albicans. The test can be described thus: Antimicrobial activity against Candida albicans ATCC 12301 after 48 hrs by agar dilution method. The method, boiled down:
as §1

Test [3] concerns Enterococcus durans. As to the kind of experiment: Antimicrobial activity against Streptococcus durans NCTC 8307 after 24 hrs by agar dilution method. The settings on record: NCTC 8307, 24 h. The method in brief: (§2)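 Agar dilution. Each test substance was first taken at 320 µg per 0.1 ml DMSO, mixed with 10 ml warm nutrient agar (45-50°) and left to set. NCTC bacteria were streaked radially and incubated at 37°. MIC was the lowest drug concentration showing no growth, read at 24 h and at 48 h. Chloramphenicol was the positive control.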
For orientation: In agar dilution, organisms are placed on agar that contains the substance at set levels.

Test [4] relates to Candida albicans. The test can be described thus: Antimicrobial activity against Candida albicans ATCC 12301 after 24 hrs by agar dilution method. The method in brief: as §1
In test [5] the test system is Enterococcus durans. As to the kind of experiment: Antimicrobial activity against Streptococcus durans NCTC 8307 after 48 hrs by agar dilution method. To be noted: NCTC 8307, 48 h. The method, boiled down: as §2
Test [6] relates to Bacillus subtilis. The test can be described thus: Antimicrobial activity against Bacillus subtilis NCTC 10400 after 24 hrs by agar dilution method. To be noted: NCTC 10400, 24 h. The method, boiled down:
as §2

Test [7] deals with Candida albicans. As to the kind of experiment: Antimicrobial activity against Candida albicans 3153 after 24 hrs by agar dilution method. The method in brief: as §1
In test [8] the test system is Staphylococcus aureus. The test can be described thus: Antimicrobial activity against Staphylococcus aureus NCTC 6571 after 48 hrs by agar dilution method. The settings on record: NCTC 6571, 48 h. The method, boiled down: as §2
Test [9] concerns Candida albicans. As to the kind of experiment: Antimicrobial activity against Candida albicans 3110 after 48 hrs by agar dilution method. The method, boiled down:
as §1

Test [10] concerns Staphylococcus aureus. The test can be described thus: Antimicrobial activity against Staphylococcus aureus NCTC 6571 after 24 hrs by agar dilution method. To be noted: NCTC 6571, 24 h. The method, boiled down:
as §2

Test [11] relates to Bacillus subtilis. The test can be described thus: Antimicrobial activity against Bacillus subtilis NCTC 10400 after 48 hrs by agar dilution method. The settings on record: NCTC 10400, 48 h. The method in brief:
as §2

For test [12], the system named is Candida albicans. As to the kind of experiment: Antimicrobial activity against Candida albicans 3153 after 48 hrs by agar dilution method. The method, boiled down:
as §1

The mark [13] stands for this setting: Candida albicans, 3110, 24 h, read-out: MIC.
Setting [14] is: ATCC 10231, 48 h, in the assay text read “ATCC 10231” for “ATCC 12301”, read-out: MIC.
The mark [15] stands for this setting: ATCC 10231, 24 h, in the assay text read “ATCC 10231” for “ATCC 12301”, read-out: MIC.
[16] abbreviates: Candida albicans, 3153, 24 h, read-out: MIC.
The mark [17] stands for this setting: Candida albicans, 3110, 48 h, read-out: MIC.
Setting [18] is: Candida albicans, 3153, 48 h, read-out: MIC.
Setting [19] is: ATCC 10231, 48 h, in the assay text read “ATCC 10231” for “ATCC 12301”.
Where [20] appears, read: ATCC 10231, 24 h, in the assay text read “ATCC 10231” for “ATCC 12301”.

In brackets after ≈: the same amount, converted by molar mass. Bounds are passed on as bounds.

Take `O=C(CCCCCCCCc1ccc(O)c(O)c1)c1c(O)cccc1O` [MALABARICONE C]: the MIC (usually the lowest concentration found to suppress growth) in the test with Candida albicans [1] (setting [13]) was 8 µg/mL (≈ 22.3 µM); in the test with Candida albicans [2] (setting [14]), 32 µg/mL (≈ 89.3 µM); with Enterococcus durans [3] (read-out: MIC), 4 µg/mL (≈ 11.2 µM); in the test with Candida albicans [4] (setting [15]) it was 32 µg/mL (≈ 89.3 µM); with Enterococcus durans [5] (read-out: MIC), 8 µg/mL (≈ 22.3 µM); with Bacillus subtilis [6] (read-out: MIC), 2 µg/mL (≈ 5.58 µM). Moreover, the MIC with Candida albicans [7] (setting [16]) was 8 µg/mL (≈ 22.3 µM); in the test on Staphylococcus aureus [8] (read-out: MIC) it was 8 µg/mL (≈ 22.3 µM); in the test on Candida albicans [9] (setting [17]), 8 µg/mL (≈ 22.3 µM); with Staphylococcus aureus [10] (read-out: MIC), 4 µg/mL (≈ 11.2 µM); in the test with Bacillus subtilis [11] (read-out: MIC), 2 µg/mL (≈ 5.58 µM); in the test on Candida albicans [12] (setting [18]), 8 µg/mL (≈ 22.3 µM).

Regarding `O=C(N[C@H](CO)[C@H](O)c1ccc([N+](=O)[O-])cc1)C(Cl)Cl` [CHLORAMPHENICOL], the MIC with Enterococcus durans [3] (read-out: MIC) was found to be 1 µg/mL (≈ 3.09 µM); with Enterococcus durans [5] (read-out: MIC), 4 µg/mL (≈ 12.4 µM); in the test with Bacillus subtilis [6] (read-out: MIC), 4 µg/mL (≈ 12.4 µM); in the test on Staphylococcus aureus [8] (read-out: MIC), 4 µg/mL (≈ 12.4 µM); in the test on Staphylococcus aureus [10] (read-out: MIC), 4 µg/mL (≈ 12.4 µM); with Bacillus subtilis [11] (read-out: MIC) it was 4 µg/mL (≈ 12.4 µM).

In the case of NYSTATIN, the MIC with Candida albicans [1] amounted to 2 µg/mL; in the test on Candida albicans [2], 4 µg/mL; in the test with Candida albicans [4] it was 2 µg/mL; in the test on Candida albicans [7] it was 2 µg/mL; against Candida albicans [9], 4 µg/mL; against Candida albicans [12] it was 4 µg/mL.

As to `COc1cccc(OC)c1C(=O)CCCCCCCCc1ccc(O)cc1`, the MIC in the test on Candida albicans [1] (setting [13]) was less than 32 µg/mL; in the test on Candida albicans [2] (setting [19]) it was greater than 32 µg/mL; with Enterococcus durans [3], greater than 32 µg/mL; with Candida albicans [4] (setting [15]), less than 32 µg/mL; against Enterococcus durans [5], greater than 32 µg/mL; with Bacillus subtilis [6] it was greater than 32 µg/mL. Further, the MIC in the test with Candida albicans [7] (Candida albicans, 3153, 24 h) is greater than 32 µg/mL; against Staphylococcus aureus [8], greater than 32 µg/mL; against Candida albicans [9] (Candida albicans, 3110, 48 h), greater than 32 µg/mL; with Staphylococcus aureus [10] (read-out: MIC), 32 µg/mL (≈ 86.4 µM); against Bacillus subtilis [11], greater than 32 µg/mL; with Candida albicans [12] (Candida albicans, 3153, 48 h), greater than 32 µg/mL.

For `Oc1ccc(CCCCCCCCC(O)c2c(O)cccc2O)cc1` (centres undefined), the MIC against Candida albicans [1] (Candida albicans, 3110, 24 h) was greater than 32 µg/mL; with Candida albicans [2] (setting [19]) it was greater than 32 µg/mL; with Enterococcus durans [3] (read-out: MIC), 8 µg/mL (≈ 23.2 µM); against Candida albicans [4] (setting [20]), greater than 32 µg/mL; in the test with Enterococcus durans [5] (read-out: MIC) it was 16 µg/mL (≈ 46.5 µM); with Bacillus subtilis [6] (read-out: MIC), 4 µg/mL (≈ 11.6 µM). Moreover, the minimum inhibitory concentration (MIC) in the test on Candida albicans [7] (setting [16]) is 32 µg/mL (≈ 92.9 µM); in the test with Staphylococcus aureus [8] (read-out: MIC), 16 µg/mL (≈ 46.5 µM); against Candida albicans [9] (Candida albicans, 3110, 48 h) it was greater than 32 µg/mL; in the test with Staphylococcus aureus [10] (read-out: MIC), 8 µg/mL (≈ 23.2 µM); in the test with Bacillus subtilis [11] (read-out: MIC) it was 4 µg/mL (≈ 11.6 µM); with Candida albicans [12] (Candida albicans, 3153, 48 h), greater than 32 µg/mL.

Take `CC(=O)c1c(O)cccc1O`: the minimal inhibitory concentration (MIC) with Candida albicans [1] (setting [13]) was less than 32 µg/mL; in the test with Enterococcus durans [3], greater than 32 µg/mL; in the test on Candida albicans [4] (setting [20]), greater than 32 µg/mL; in the test on Bacillus subtilis [6], greater than 32 µg/mL; in the test with Candida albicans [7] (Candida albicans, 3153, 24 h) it was greater than 32 µg/mL; in the test on Staphylococcus aureus [10], greater than 32 µg/mL.

Consider `COc1ccc(CCCCCCCCC(=O)c2c(OC)cccc2OC)cc1`, for which the MIC in the test with Candida albicans [1] (Candida albicans, 3110, 24 h) was greater than 32 µg/mL; in the test with Enterococcus durans [3] it was greater than 32 µg/mL; in the test with Candida albicans [4] (setting [15]) it was less than 32 µg/mL; against Bacillus subtilis [6], greater than 32 µg/mL; with Candida albicans [7] (setting [16]), less than 32 µg/mL; against Staphylococcus aureus [10] it was greater than 32 µg/mL.

Consider `O=C(CCCCCCCCc1ccc(O)cc1)c1c(O)cccc1O` [MALABARICONE B], for which the MIC with Candida albicans [1] (setting [13]) stood at 8 µg/mL (≈ 23.4 µM); with Candida albicans [2] (setting [14]) it was 16 µg/mL (≈ 46.7 µM); in the test with Enterococcus durans [3] (read-out: MIC), 1 µg/mL (≈ 2.92 µM); with Candida albicans [4] (setting [15]) it was 16 µg/mL (≈ 46.7 µM); in the test with Enterococcus durans [5] (read-out: MIC), 2 µg/mL (≈ 5.84 µM); in the test with Bacillus subtilis [6] (read-out: MIC) it was 1 µg/mL (≈ 2.92 µM). The MIC in the test with Candida albicans [7] (setting [16]) came to 4 µg/mL (≈ 11.7 µM); in the test with Staphylococcus aureus [8] (read-out: MIC), 1 µg/mL (≈ 2.92 µM); in the test with Candida albicans [9] (setting [17]) it was 8 µg/mL (≈ 23.4 µM); in the test on Staphylococcus aureus [10] (read-out: MIC), 1 µg/mL (≈ 2.92 µM); in the test with Bacillus subtilis [11] (read-out: MIC), 1 µg/mL (≈ 2.92 µM); with Candida albicans [12] (setting [18]), 8 µg/mL (≈ 23.4 µM).

On to `Oc1ccc(CCCCCCCCCc2c(O)cccc2O)cc1`, for which the MIC with Candida albicans [1] (setting [13]) turned out to be 8 µg/mL (≈ 24.4 µM); in the test with Candida albicans [2] (setting [14]) it was 16 µg/mL (≈ 48.7 µM); in the test on Enterococcus durans [3] (read-out: MIC), 4 µg/mL (≈ 12.2 µM); with Candida albicans [4] (setting [15]), 16 µg/mL (≈ 48.7 µM); in the test with Enterococcus durans [5] (read-out: MIC), 8 µg/mL (≈ 24.4 µM); with Bacillus subtilis [6] (read-out: MIC), 4 µg/mL (≈ 12.2 µM). In addition, the minimal inhibitory concentration (MIC) turned out to be 8 µg/mL (≈ 24.4 µM) in the test with Candida albicans [7] (setting [16]); 4 µg/mL (≈ 12.2 µM) in the test on Staphylococcus aureus [8] (read-out: MIC); 8 µg/mL (≈ 24.4 µM) in the test with Candida albicans [9] (setting [17]); 4 µg/mL (≈ 12.2 µM) in the test on Staphylococcus aureus [10] (read-out: MIC); 4 µg/mL (≈ 12.2 µM) in the test on Bacillus subtilis [11] (read-out: MIC); 8 µg/mL (≈ 24.4 µM) in the test on Candida albicans [12] (setting [18]).

Take `COc1ccc(CCCCCCCCC(=O)c2c(O)cccc2OC)cc1`: the MIC is greater than 32 µg/mL against Candida albicans [1] (Candida albicans, 3110, 24 h); greater than 32 µg/mL in the test with Enterococcus durans [3]; less than 32 µg/mL in the test with Candida albicans [4] (setting [15]); greater than 32 µg/mL with Bacillus subtilis [6]; less than 32 µg/mL in the test on Candida albicans [7] (setting [16]); greater than 32 µg/mL against Staphylococcus aureus [10].

On to `COc1cccc(O)c1C(=O)CCCCCCCCc1ccc(O)cc1`, for which the MIC in the test on Candida albicans [1] (Candida albicans, 3110, 24 h) is greater than 32 µg/mL; in the test on Enterococcus durans [3] (read-out: MIC), 2 µg/mL (≈ 5.61 µM); against Candida albicans [4] (setting [20]), greater than 32 µg/mL; with Enterococcus durans [5] (read-out: MIC), 4 µg/mL (≈ 11.2 µM); with Bacillus subtilis [6] (read-out: MIC) it was 4 µg/mL (≈ 11.2 µM); against Candida albicans [7] (Candida albicans, 3153, 24 h), greater than 32 µg/mL. For the same compound, the MIC in the test on Staphylococcus aureus [8] (read-out: MIC), in the test on Staphylococcus aureus [10] (read-out: MIC) and in the test with Bacillus subtilis [11] (read-out: MIC) was 4 µg/mL (≈ 11.2 µM) throughout.
